From ChEMBL document CHEMBL1127060 (1993)
Where “and” joins values, the source holds several entries; their conditions need not be identical. Equal entries are not always repeated. Calls of active or inactive are those of the source. The calls are words filed in the database; no cut-off is given here.

Legend:
[1] = Agonism at turkey erythrocyte P2Y receptor.; type: functional, Meleagris gallopavo
How it was run: (§1)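 Turkey erythrocytes labeled 18–24 h at 37 °C with 2-[3H]myo-inositol in inositol-free DMEM; ghosts made by hypotonic lysis (5 mM Na phosphate pH 7.4, 5 mM MgCl2, 1 mM EGTA). PLC assay: ~175 μg protein ghosts, 1 μM GTPγS, Hepes pH 7.0 medium with 424 μM CaCl2, 2 mM EGTA; 5 min, 30 °C; total [3H]inositol phosphates by anion exchange; K0.5 averaged from 3–8 curves.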

Meleagris gallopavo [2] = assay: Induction of inositol phosphate in turkey erythrocyte membranes at 100 uM; Inactive; type: functional, cell membranes; how it was run: as §1
Cavia porcellus [3] = species: Cavia porcellus; assay: Tested for contraction of guinea pig vas deferens at 37 degree C; Potency equal to ATP; type: functional
Cavia porcellus [4] = species: Cavia porcellus; assay: Tested for relaxation of carbachol-contracted guinea pig taenia coli at 37 degree C; Significantly more potent than ATP; type: functional
Oryctolagus cuniculus [5] = species: Oryctolagus cuniculus; assay: Tested for relaxation of carbachol-contracted rabbit mesenteric artery at 37 degree C; Significantly more potent than 2MeSATP; type: functional
Oryctolagus cuniculus [6] = species: Oryctolagus cuniculus; assay: Tested for contraction of rabbit saphenous artery produced by 1 uM alpha,beta-MeATP at 37 degree C; Not active; type: functional
Oryctolagus cuniculus [7] = species: Oryctolagus cuniculus; assay: Tested for relaxation of carbachol-contracted rabbit aorta at 37 degree C; Significantly more potent than 2MeSATP; type: functional
Cavia porcellus [8] = species: Cavia porcellus; assay: Tested for contraction of guinea pig isolated urinary bladder detrusor muscle at 37 degree C; Potency equal to ATP; type: functional; conditions: Muscle tissue
Cavia porcellus [9] = species: Cavia porcellus; assay: Tested for relaxation of carbachol-contracted guinea pig taenia coli at 37 degree C; type: functional
How it was run: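 Carbachol-precontracted guinea pig taenia coli segments in 37 °C organ baths with oxygenated Krebs solution. Tension changes were recorded in response to increasing nucleotide concentrations. At least two determinations. Responses were expressed as % relaxation of the carbachol-induced contraction and reported as pD2. ATP was tested on every preparation.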

Oryctolagus cuniculus [10] = species: Oryctolagus cuniculus; assay: Tested for relaxation of carbachol-contracted rabbit mesenteric artery at 37 degree C; Potency equal to 2MeSATP; type: functional
Oryctolagus cuniculus [11] = species: Oryctolagus cuniculus; assay: Tested for contraction of rabbit saphenous artery produced by 1 uM alpha,beta-MeATP at 37 degree C; Potency equal to ATP; type: functional
Oryctolagus cuniculus [12] = species: Oryctolagus cuniculus; assay: Tested for relaxation of carbachol-contracted rabbit aorta at 37 degree C; Potency equal to 2MeSATP; type: functional
Meleagris gallopavo [13] = assay: Tested for stimulation of production of inositol phosphate in turkey erythrocyte membrane; Not active; type: functional; how it was run: as §1
Cavia porcellus [14] = species: Cavia porcellus; assay: Tested for contraction of guinea pig isolated urinary bladder detrusor muscle at 37 degree C; Not active; type: functional; conditions: Muscle tissue
Cavia porcellus [15] = species: Cavia porcellus; assay: Tested for contraction of guinea pig vas deferens at 37 degree C; Not active; type: functional
Cavia porcellus [16] = species: Cavia porcellus; assay: Tested for relaxation of carbachol-contracted guinea pig taenia coli at 37 degree C; Significantly less potent than ATP; type: functional
Oryctolagus cuniculus [17] = species: Oryctolagus cuniculus; assay: Tested for relaxation of carbachol-contracted rabbit mesenteric artery at 37 degree C; More potent than or equal to 2MeSATP; type: functional
Meleagris gallopavo [18] = assay: Stimulating production of inositol phosphate in turkey erythrocyte membranes at a concentration of 100 uM; Inactive; type: functional, cell membranes; how it was run: as §1
Oryctolagus cuniculus [19] = species: Oryctolagus cuniculus; assay: Tested for relaxation of carbachol-contracted rabbit mesenteric artery at 37 degree C; Not active; type: functional
Oryctolagus cuniculus [20] = species: Oryctolagus cuniculus; assay: Tested for contraction of rabbit saphenous artery produced by 1 uM alpha,beta-MeATP at 37 degree C; type: functional
Oryctolagus cuniculus [21] = species: Oryctolagus cuniculus; assay: Tested for relaxation of carbachol-contracted rabbit aorta at 37 degree C; Not active; type: functional
Oryctolagus cuniculus [22] = species: Oryctolagus cuniculus; assay: Tested for relaxation of carbachol-contracted rabbit mesenteric artery at 37 degree C; Less potent or equal to 2MeSATP; type: functional
Cavia porcellus [23] = species: Cavia porcellus; assay: Tested for contraction of guinea pig isolated urinary bladder detrusor muscle at 37 degree C; Less potent than or equal to ATP; type: functional; conditions: Muscle tissue
Cavia porcellus [24] = species: Cavia porcellus; assay: Tested for relaxation of carbachol-contracted guinea pig taenia coli at 37 degree C; More potent than or equal to ATP; type: functional
Cavia porcellus [25] = species: Cavia porcellus; assay: Tested for contraction of guinea pig isolated urinary bladder detrusor muscle by 1 uM alpha,beta-MeATP at 37 degree C; Not active; type: functional; conditions: Muscle tissue
Cavia porcellus [26] = species: Cavia porcellus; assay: Tested for relaxation of carbachol-contracted guinea pig taenia coli at 37 degree C; Potency equal to ATP; type: functional
Oryctolagus cuniculus [27] = species: Oryctolagus cuniculus; assay: Tested for relaxation of carbachol-contracted rabbit mesenteric artery at 37 degree C; Significantly less potent than 2MeSATP; type: functional
Oryctolagus cuniculus [28] = species: Oryctolagus cuniculus; assay: Tested for relaxation of carbachol-contracted rabbit aorta at 37 degree C; More potent or equal to 2MeSATP; type: functional

SMILES: Nc1nc(SCCCCCCCS)nc2c1ncn2C1O[C@H](COP(=O)(O)OP(=O)(O)OP(=O)(O)O)[C@@H](O)[C@H]1O (stereo not given in full)
- K 0.5 [1]: 773 nM

SMILES: Nc1nc(SCCc2ccc([N+](=O)[O-])cc2)nc2c1ncn2C1O[C@H](CO)[C@@H](O)[C@H]1O (stereo not given in full)
- Activity (Meleagris gallopavo [2]): inactive

SMILES: CSc1nc(N)c2ncn([C@@H]3O[C@H](COP(=O)(O)OP(=O)(O)OP(=O)(O)O)[C@@H](O)[C@H]3O)c2n1
- K 0.5 [1]: 8 nM
- Relative activity (Cavia porcellus [3]): Active
- Relative activity (Cavia porcellus [4]): 8
- Relative activity (Oryctolagus cuniculus [5]): 6.5
- Relative activity (Oryctolagus cuniculus [6]): inactive
- Relative activity (Oryctolagus cuniculus [7]): 6.8
- Relative activity (Cavia porcellus [8]): Active

SMILES: NCCCCCCCSc1nc(N)c2ncn(C3O[C@H](COP(=O)(O)OP(=O)(O)OP(=O)(O)O)[C@@H](O)[C@H]3O)c2n1 (stereo not given in full)
- K 0.5 [1]: 72.8 nM

SMILES: Nc1ncnc2c1ncn2[C@@H]1O[C@H](COP(=O)(O)OP(=O)(O)OP(=O)(O)O)[C@@H](O)[C@H]1O [ADENOSINE TRIPHOSPHATE]
- K 0.5 [1]: 2800 nM
- Relative activity (Cavia porcellus [3]): 3.5
- Relative activity (Cavia porcellus [9]): 6.2
- Relative activity (Oryctolagus cuniculus [10]): 6
- Relative activity (Oryctolagus cuniculus [11]): Active
- Relative activity (Oryctolagus cuniculus [12]): 4.5
- Relative activity (Cavia porcellus [8]): Active

SMILES: Nc1ncnc2c1ncn2[C@@H]1O[C@H](CO)[C@@H](O)[C@H]1O [ADENOSINE]
- K 0.5 (Meleagris gallopavo [13]): inactive
- Relative activity (Cavia porcellus [14]): inactive
- Relative activity (Cavia porcellus [15]): inactive
- Relative activity (Cavia porcellus [16]): 3.9
- Relative activity (Oryctolagus cuniculus [17]): 5.7
- Relative activity (Oryctolagus cuniculus [10]): 6
- Relative activity (Oryctolagus cuniculus [6]): inactive

SMILES: C=CCCCCSc1nc(N)c2ncn(C3O[C@H](CO)[C@@H](O)[C@H]3O)c2n1 (stereo not given in full)
- Activity (Meleagris gallopavo [18]): inactive

SMILES: C=CCCCCSc1nc(NC)c2ncn(C3O[C@H](COP(=O)(O)O)[C@@H](O)[C@H]3O)c2n1 (stereo not given in full)
- K 0.5 [1]: >100000 nM
- Relative activity (Cavia porcellus [14]): inactive
- Relative activity (Cavia porcellus [15]): inactive
- Relative activity (Cavia porcellus [16]): Partially active
- Relative activity (Oryctolagus cuniculus [19]): inactive
- Relative activity (Oryctolagus cuniculus [20]): 6.7%
- Relative activity (Oryctolagus cuniculus [21]): inactive

SMILES: N#CSCCCCCCCSc1nc(N)c2ncn(C3O[C@H](COP(=O)(O)OP(=O)(O)OP(=O)(O)O)[C@@H](O)[C@H]3O)c2n1 (stereo not given in full)
- K 0.5 [1]: 25.9 nM

SMILES: Nc1ncnc2c1ncn2[C@@H]1O[C@H](COP(=O)(O)O)[C@@H](O)[C@H]1O [ADENOSINE PHOSPHATE]
- K 0.5 (Meleagris gallopavo [13]): inactive
- Relative activity (Cavia porcellus [14]): inactive
- Relative activity (Cavia porcellus [15]): inactive
- Relative activity (Cavia porcellus [16]): Partially active
- Relative activity (Oryctolagus cuniculus [6]): inactive
- Relative activity (Oryctolagus cuniculus [12]): 4.8
- Relative activity (Oryctolagus cuniculus [22]): 5

SMILES: C=CCCCCSc1nc(NC)c2ncn(C3O[C@H](COP(=O)(O)OP(=O)(O)OP(=O)(O)O)[C@@H](O)[C@H]3O)c2n1 (stereo not given in full)
- K 0.5 [1]: 26 nM
- Relative activity (Cavia porcellus [15]): inactive
- Relative activity (Cavia porcellus [23]): Partially active
- Relative activity (Cavia porcellus [24]): 7.2
- Relative activity (Oryctolagus cuniculus [17]): 5.6 and 6
- Relative activity (Oryctolagus cuniculus [20]): 1.5%

SMILES: CNc1ncnc2c1ncn2[C@@H]1O[C@H](COP(=O)(O)OP(=O)(O)OP(=O)(O)O)[C@@H](O)[C@H]1O
- K 0.5 [1]: 19000 nM
- Relative activity (Cavia porcellus [15]): inactive
- Relative activity (Cavia porcellus [25]): inactive
- Relative activity (Cavia porcellus [26]): 5.8
- Relative activity (Oryctolagus cuniculus [19]): inactive
- Relative activity (Oryctolagus cuniculus [27]): Partially active
- Relative activity (Oryctolagus cuniculus [6]): inactive

SMILES: Nc1nc(Cl)nc2c1ncn2[C@@H]1O[C@H](COP(=O)(O)OP(=O)(O)OP(=O)(O)O)[C@@H](O)[C@H]1O
- K 0.5 [1]: 72 nM
- Relative activity (Cavia porcellus [3]): Active
- Relative activity (Cavia porcellus [4]): 7.2
- Relative activity (Oryctolagus cuniculus [10]): 6.2
- Relative activity (Oryctolagus cuniculus [6]): inactive
- Relative activity (Oryctolagus cuniculus [28]): 5.8
- Relative activity (Cavia porcellus [8]): Active
